# From PubChem BioAssay
# PostGolgi yeast = growth inhibition of a yeast mutant, post-Golgi transport screen; post-Golgi transport phenotypic cell assay; 98,000 tested, 0.9% active; inhibition, % at 10 µM; AID 739;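 further: yeast cells grown in 1536-well plates; yeast grown about 18 h at 30C before absorbance read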
# Ecoli tolC = growth inhibitors of E. coli BW25113 tolC mutant; OD615; growth inhibition, % at 10 µM (by protocol); 65,000 tested, 2.2% active; AID 573;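 active means growth inhibition at or above a cutoff equal to the mean over every tested compound plus 3 SD, cut at about 60% in these data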;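 further: growth measured after 20 h incubation at 37 °C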
#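 Test system: tolC-deleted E. coli BW25113 | Medium: LB with kanamycin 50 µg/mL | Compound dosing: Single concentration, 10 µM final per compound | Schedule: 37 °C, 20 h exposure | Measured by: OD at 615 nm | Evaluation: Percent growth inhibition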
# E coli WT exp = growth inhibitors of E. coli BW25113 wild type; OD600 absorbance; growth inhibition, % at 100 µM; 98,000 tested, 0.15% active; AID 710;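 active means growth inhibition above about 50% at one test dose, limit read from the data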;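 further: growth measured after 20 h incubation at 37 °C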
# Cav3 T inh = blocks human Cav3.2 T-type calcium channel | Cav3.2-expressing cells, Fluo-4 calcium fluorescence FDSS; hits give low values | 100,000 tested, 4% active | O95180 | B-score at 10 µM;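 active means single-dose well whose peak fluorescence ratio is a statistical outlier from its plate by either plate-standardised score or position-corrected B-score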
# PostGolgi ctrl = inhibits growth of the yeast control strain | efflux-deficient yeast background strain, growth absorbance A615, 16 h | 98,000 tested, 5% active | inhibition, % at 10 µM
# Starred values were filed as active, the others as inactive; x = not tested or not shown. Compounds with a hit are over-represented: about 8.4% of the library has one in this group of screens. Unless noted, no stated cut-off is given here; in the data, active means inhibition above about 30%; inactive means the rest.
SMILES,PostGolgi yeast,Ecoli tolC,E coli WT exp,Cav3 T inh,PostGolgi ctrl
COc1cccc(Nc2nnc(SCC(=O)N(CC(C)C)CC(C)C)s2)c1,-5.6,x,-14.0,-7.2*,16.1
CCOC(=O)CN1N=C(/C=C/c2ccc(OC)cc2)CCC1=O,10.4,x,-5.0,0.495,3.9
Fc1ccc(N2CCN(C(c3cccs3)c3nnnn3CCc3ccccc3)CC2)cc1 (configuration not stated),11.8,19.5,-27.0,-3.02,37.1*
COc1ccc(N2CCN(CCCNC(=O)C3(S(=O)(=O)c4ccc(Cl)cc4)CC3)CC2)cc1,-5.0,-5.5,0.0,x,5.8
CCC(=O)NC1=C(C#N)C2(CCCC2)Cc2ccccc21,-5.5,-4.8,-1.0,0.455,7.2
COC(=O)c1ccc(C(c2c(N)n(CC(C)C)c(=O)[nH]c2=O)N2CCN(c3ccccc3)CC2)cc1 (configuration not stated),-16.6,2.7,-6.0,-5.94*,35.0*
Cc1cc(C(=O)NCCCN2CCN(c3cc(Cl)ccc3C)CC2)n(-c2ccccc2)n1,-6.4,x,-1.0,-4.67*,-0.5
CCOc1cc(-c2c(C#N)c(N)nc3c2CCCC3C)ccc1O (configuration not stated),11.2,86.5*,2.0,-3.02,37.9*
COc1cc(/C=C(\C#N)c2nc3ccc(C)cc3[nH]2)c([N+](=O)[O-])cc1OC,0.6,x,-8.0,-1.19,8.2
CCOC(=O)c1ccc(Oc2nc(NC(C)(C)C)nc(N(C)C)n2)cc1,-12.4,65.9*,-12.0,-7.11*,13.1
CC(=O)C1=C(O)C(=O)N(c2nccs2)C1c1ccc(Br)cc1 (configuration not stated),-9.6,x,11.0,-3.61,-4.2
CN(C(=O)c1cccc(Nc2ccc(-c3ccc4c(c3)OCCO4)nn2)c1)C1CCCCC1,x,x,x,-3.76*,x
CCCCNC(=O)NS(=O)(=O)c1ccc(C(=O)OC)o1,-9.0,9.5,4.0,0.322,25.9
C(=N\N1CCN(Cc2cccc3ccccc23)CC1)/c1cccnc1,-4.5,x,9.0,-1.06,8.9
Cc1ccc(Cn2ncn3c(cc4ccccc43)c2=O)cc1,1.7,64.6*,1.0,-2.39,34.5*
O=C(CC1CCCCC1)OCn1nnc2ccccc2c1=O,3.1,7.5,4.0,-0.572,8.4
CCOC(=O)c1c(C)n(C)c2ccc(OC(C)C(=O)OC)cc12 (configuration not stated),-3.9,18.0,1.0,-0.861,31.8*
CCOC(=O)c1sc(-c2ccc(Br)cc2)cc1N,-3.5,x,-13.0,0.391,44.8*
CCn1cc(Br)c(C(=O)Nc2ccc(C(=O)OC(C)C)cc2)n1,3.6,67.2*,2.0,-1.22,-9.1
CCCn1c(C)cc(=O)c2cc(NC(=O)c3ccccn3)ccc21,0.8,-2.8,-3.0,0.384,6.0
O=C(NC1CC1)C1=C[C@@H](c2csc3ccccc23)C[C@@H](OCCCCO)O1,x,x,x,0.276,x
CCOC(=O)c1c(NC(=O)CN(CC)CC)sc2c1CCC2,-7.8,100.0*,4.0,-1.3,15.4
Cc1noc(/C=C/N(C)C)c1S(=O)(=O)N1CCc2ccccc21,-8.9,5.5,-4.0,-1.6,3.3
Cc1nn(-c2ccccc2)c(Cl)c1/C=N/NC(=O)c1ccco1,0.5,x,-5.0,1.66,-3.2
CN(CC(=O)NC1CCCCCC1)S(=O)(=O)c1ccc2c(c1)n(C)c(=O)c(=O)n2C,-3.8,x,-1.0,1.28,-1.3
SMILES,PostGolgi yeast,Ecoli tolC,E coli WT exp,Cav3 T inh,PostGolgi ctrl
CCOC(=O)c1c(CN2CCN(c3ccccc3)CC2)oc2ccc(O)cc12,-1.8,36.5,-3.0,0.0128,32.5*
O=C(CO/N=C/c1ccccc1)N1c2ccccc2Oc2ccccc21,x,x,x,-0.783,x
CCn1c(=O)cc(SCC(=O)NCCCN2CCN(c3ccccc3F)CC2)c2ccccc21,9.2,11.9,4.0,-3.39*,1.9
CCn1cc(C(=O)NCCc2ccccc2)c(=O)c2cc(F)c(N3CCN(C)CC3)cc21,16.3,-1.4,33.0,0.819,-4.4
O=C(CSc1nnc(CCc2ccccc2)n1-c1ccc(Cl)cc1)NCc1ccccc1,12.0,x,-16.0,-5.89*,19.2
CCSc1nnc(NC(=O)COc2ccc3ccccc3c2)s1,-1.1,x,-11.0,-0.48,7.5
C=CCOCCN1C(=O)C2C(c3ccccc3)C=CC(c3ccccc3)C2C1=O (configuration not stated),9.1,x,8.0,-3.28*,2.3
COC(=O)c1ccccc1NC(=O)CN(C1CCCCC1)S(C)(=O)=O,-3.5,-4.2,8.0,-0.0467,10.5
COc1ccc(C(c2nnnn2C2CCCC2)N2CCN(c3ccccc3)CC2)cc1 (configuration not stated),x,x,x,-5.16*,x
COc1cccc(-n2nnc3c(=O)n(CC(=O)N4CCCc5ccccc54)cnc32)c1,-8.7,7.3,5.0,0.327,0.0
CC(C)c1ccc(NC(=S)NCc2cccs2)cc1,-4.3,x,6.0,-6.29*,-1.3
Cc1nn(-c2ccccc2)c(C)c1/C=N/NC(=O)c1cc(-c2ccc(Cl)s2)[nH]n1,53.6*,x,6.0,-3.49,46.4*
CCCN1C(=O)c2ccc(C(=O)NC3CCCCC3)cc2C1=O,0.3,-1.4,-5.0,-1.14,7.3
Cc1noc(NS(=O)(=O)c2ccc(NC(=O)c3cnc4n(c3=O)CCS4)cc2)c1C,x,0.1,x,-0.115,x
O=c1n(Cc2ccccc2)c2cc(Cl)cnc2n1Cc1ccccc1,-1.2,88.8*,0.0,-3.1,14.3
c1cncc(-c2nnc3sc(-c4ccco4)nn23)c1,4.2,19.1,-5.0,0.797,-2.1
CCCNC(=O)Cn1nc(C(F)(F)F)c2c1CCCC2,x,x,x,0.105,x
CCOC(=O)CSc1nnc(CNc2cccc(Cl)c2)n1-c1ccccc1,-9.8,13.6,11.0,-5.55*,10.8
Cc1ccc2c(c1)c1c(n2CC(O)Cn2c(C)nc3ccccc32)/C(=N\O)CCC1 (configuration not stated),-8.9,78.4*,3.0,-0.0146,23.2
O=C(NCCc1ccccc1)C1(c2ccccc2)CC1(Cl)Cl (configuration not stated),5.0,x,-1.0,-0.375,39.0*
Cc1snc(S(=O)(=O)/C(C#N)=N\Nc2ccccc2)c1C#N,15.2,x,1.0,0.388,-2.5
CCOC(=O)/C(=N/Nc1ccc(Cl)cc1)S(=O)(=O)c1ccc(Cl)cc1,-4.9,x,1.0,0.00635,0.5
N=C1/C(=C/c2cccs2)C(=O)N=C2SN=C(SCc3ccccc3)N12,-3.9,x,-22.0,-7.74*,7.1
CCCOc1ccc(C(=O)NC(=S)Nc2nc(C)c(C(=O)N(C)C)s2)cc1,-10.3,x,-2.0,0.0497,2.7
CC1CCCCC1NC(=O)CSc1nnnn1-c1ccccc1 (configuration not stated),37.9*,7.1,7.0,-0.407,-2.1
SMILES,PostGolgi yeast,Ecoli tolC,E coli WT exp,Cav3 T inh,PostGolgi ctrl
COc1ccc2c(c1)c(=O)oc1cc(OCC(=O)NC3CCCCC3)ccc12,80.8*,x,0.0,0.166,93.1*
O=C(O)c1ccc(COc2c(F)c(F)c(F)c(F)c2F)o1,1.8,4.2,1.0,1.96,9.1
CCN(CC)c1ccc2cc(-c3nnc(-c4ccncc4)o3)c(=O)oc2c1,-0.6,6.7,-7.0,-4.02*,51.0*
COc1ccc(-c2cc(-c3ccc(OC)c(OC)c3)n[nH]2)c(O)c1,-12.0,x,11.0,-0.0438,4.4
O=C(CN1CCN(c2ccc(F)cc2)CC1)c1ccc2c(c1)OCO2,6.1,-11.8,-3.0,x,4.2
CCn1c(O)c(/C=N/N=C/c2ccccc2)c2ccc(C3=NNC(=O)CC3)cc21,2.9,x,-16.0,0.313,47.6*
